This is an account of results in ChEMBL document CHEMBL1157974, “C18 dibenzocyclooctadiene lignans from Kadsura philippinensis” (2006).

Common to all, as to type: functional
For one experiment, the system named is KB. Put plainly: Cytotoxicity against human KB cells by MTT assay. The following applies: read-out: ED50 (the source's name). Put shortly: (§1)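 Cells obtained from ATCC. Cytotoxicity read by MTT [3-(4,5-dimethylthiazol-2-yl)-2,5-diphenyltetrazolium bromide] colorimetric method.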
(Formazan colour is commonly taken as a measure of viable cells.)

Experiment [1] in a line: Cytotoxicity against human Hepa 59T/VGH cells by MTT assay. Particulars: read-out: ED50 (the source's name).
The subject of the next experiment is HeLa. Nature of the experiment: Cytotoxicity against human HeLa cells by MTT assay. Particulars: read-out: ED50 (the source's name). In outline:
as §1

Experiment [2] concerns Radical scavenging activity. Put plainly: Antioxidant activity assessed as DPPH radical scavenging activity at 100 uM. In outline: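 Test compound in 100 mM Tris-HCl (pH 7.4) added to 500 μM DPPH in ethanol (concentration of the added solution), shaken, then left 20 min at room temperature in the dark. Absorbance read at 517 nm by UV-vis spectrophotometer; a table footnote cites a DPPH-HPLC method. Values are mean ± SD of 8 samples.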
(In general: The DPPH test is a chemical assay of radical scavenging.)

Turning to `COc1cc2c(c(O)c1OC)-c1c(cc3c(c1OC)OCO3)[C@H](OC(=O)/C=C/c1ccccc1)[C@H](C)[C@H](C)C2` [1-DEMETHYLKADSUPHILIN A], the EC50 (in the experiment with KB; in experiment [1]; with HeLa) was at least 5 µg/mL each time.
Consider `O=C1O[C@H]([C@@H](O)CO)C(O)=C1O`, for which the Activity in experiment [2] worked out at 12.5%.
`COc1c(O)cc2c(c1OC)-c1c(cc3c(c1OC)OCO3)C[C@H](C)[C@H](C)[C@@H]2O` [KADSUPHILINS B]: the EC50 (with KB; in experiment [1]; with HeLa) was at least 5 µg/mL throughout.
As for `COC1=C(OC)C(=O)[C@]23C(=C1)C[C@@H](C)[C@@]2(C)[C@@H](O)c1cc2c(cc13)OCO2` [KADSULIGNAN K], the EC50 (in the experiment on KB; in experiment [1]; in the experiment on HeLa) was at least 5 µg/mL throughout. In experiment [2], the Activity is 4.6%.
Regarding `C/C=C(/C)C(=O)O[C@H]1c2cc3c(c(OC)c2-c2c(cc(OC)c(OC)c2O)[C@H](OC(=O)/C(C)=C\C)[C@](C)(O)[C@H]1C)OCO3` [SCHIZANRIN J], the EC50 (in the experiment on KB; in experiment [1]; with HeLa) was at least 5 µg/mL throughout. Further, the Activity in experiment [2] turned out to be 1.9%.
In the case of `C/C=C(/C)C(=O)O[C@H]1c2cc3c(c(OC)c2-c2c(cc(OC)c(OC)c2O)C[C@@H](C)[C@H]1C)OCO3` [ANGELOYLBINANKADSURIN A], the EC50 (with KB; in experiment [1]; in the experiment on HeLa) was at least 5 µg/mL throughout. The Activity in experiment [2] amounted to 2.3%.
In the case of `COc1c2c(cc3c1-c1c(cc4c(c1OC)OCO4)[C@H](O)[C@@H](C)[C@@H](C)C3)OCO2`, the EC50 (with KB; in experiment [1]; in the experiment with HeLa) was at least 5 µg/mL in each case.
Regarding `COc1cc2c(c(OC)c1OC)-c1c(cc3c(c1OC)OCO3)[C@H](OC(=O)/C=C/c1ccccc1)[C@H](C)[C@H](C)C2` [KADSUPHILINS A], the EC50 (in the experiment with KB; in experiment [1]; in the experiment with HeLa) was at least 5 µg/mL in each case. Further, in experiment [2], the Activity was determined as 1.5%.
